# Sampled rows, rich in hits. Any-hit rate of the full collection: about 3.1%.
# T cruzi inh = inhibitors of intracellular T. cruzi growth, primary screen, luminescence, NIH3T3 host cells; 300,000 tested, 1.4% active; T. cruzi beta-gal in NIH3T3, 90 h; inhibition, % (concentration not given with the values);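 active = mean inhibition across valid replicates above about 55%, limit read from the data; inconclusive = mean below that limit but half or more replicates reach it; inactive = mean below it, under half of replicates reach it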;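 also: signal also drops with host cell toxicity which is not excluded here; 0% = plate median of DMSO wells and 100% = zero luminescence signal; higher percent means less beta-gal luminescence so fewer parasites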
#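 System: mouse NIH/3T3 fibroblasts infected with β-gal-expressing T. cruzi Tulahuen C4 / Input: NIH/3T3 cells, 5,000 per well / Buffer or medium: Low-serum DMEM with 2% FBS / Probe or stimulus: 5000 reporter trypomastigotes per well / Schedule: ≥90 h infection period, 3 h prior cell attachment / Measured by: GalScreen luminescence, 60 min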
# CSC inhib = cancer stem cell viability inhibitors, primary screen, luminescence; cancer stem cell-like cells viability; inhibition, % at 7.5 µM; 300,000 tested, 1.1% active; in the data active = inhibition above about 75%; inconclusive = no clear call, values can overlap the other calls; tested in HMLE shEcad cells
# PolyA inhibitor = polyadenylation inhibitors in yeast reporter cells, primary screen, luminescence, S. cerevisiae; 300,000 tested, 0.02% active; S. cerevisiae SKY197-pL101 polyadenylation reporter, beta-gal luminescence; efflux-impaired pdr1/pdr3 knockout yeast; score 100 = 6 SD above DMSO; activity score, % at 12 µM;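 active = lowest replicate activity score at least 50, where 100 means six control SD above control mean; inconclusive = lowest score under 50 but half or more replicates reach 50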;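 also: yeast exposed to compound for 9 h at 30 °C; higher score means more reporter readthrough which indicates perturbed polyadenylation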
# Beta cell apopt = inhibitors of cytokine-induced beta cell apoptosis, primary screen, luminescence. 300,000 tested, 0.8% active. INS-1E cytokine-induced death, ATP luminescence, 48 h; percent of positive-control rescue, neutral wells zero. protection from apoptosis, % (concentration not given with the values);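 active = Every replicate reaches about 75%, or at least half do and their mean reaches it too, limit read from the data; inconclusive = At least half of replicates reach the limit but their mean does not; inactive = Under half of replicates reach the limit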;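 also: 0% = cytokine-treated negative control wells and 100% = positive control rescue; higher means more ATP so stronger rescue from cytokine killing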
# HIF act = HIF pathway transcriptional activators, primary screen, cell-based, U2OS HRE-luciferase, luminescence | U2OS HRE-luciferase reporter; normalized: DMSO 0%, desferrioxamine 100% | 300,000 tested, 0.32% active | activation, % at 7.5 µM (by protocol);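 active = mean activation of at least 10% of the iron chelator positive control signal, with at least half of replicates also reaching 10%; inconclusive = mean and replicate majority disagree about reaching 10%; inactive = mean and most replicates under 10%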
# Calb FLC = C. albicans growth inhibition with fluconazole, primary screen, CaCi-2 strain, Alamar Blue fluorescence; growth inhibition, % (concentration not given with the values); C. albicans CaCi-2 + fluconazole, 48 h; 300,000 tested, 0.57% active;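 active = growth inhibition above about 58% in most replicates, limit read from the data, passing the limit was not always enough; inconclusive = exactly half the replicates above a set limit; inactive = most replicates below a set limit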;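 also: all wells also contain fluconazole at 8 µg/ml as a sub-toxic cotreatment; 0% = median of DMSO wells and 100% = median of geldanamycin control wells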
# Numbers without * were called inactive; ? = inconclusive; / = not tested or not shown; ! = not active in a repeat.
SMILES,T cruzi inh,CSC inhib,PolyA inhibitor,Beta cell apopt,HIF act,Calb FLC
C(=C\c1ccccc1)/CN1CCN(Cc2ccc3c(c2)OCCO3)CC1,63.7*,/,-11.3,/,-0.2,2.0
O=C1C(Cl)=C(Nc2ccccc2)C(=O)c2ccccc21,?,111.7*,-34.4,65.7,-7.0,2.3
O=[N+]([O-])c1cnc(Sc2ccncn2)s1,18.8,106.9*,-16.2,108.8*,-6.4,1.9
COC(=O)C(CC(=O)c1cccc(OC)c1)c1ccc(F)cc1 (stereo not drawn),6.0,/,-25.4,-1.5,-0.1,-3.3
COc1ccc(/C=N/NC(=O)c2cc(OC)c(OC)c(OC)c2)cc1CN1CCc2cc(OC)c(OC)cc2C1C (stereo not drawn),28.6,/,4.5,/,1.9,-1.8
C/C(=N/NC(=O)c1cc(-c2cccc([N+](=O)[O-])c2)n[nH]1)c1cccc(O)c1,-12.2,-2.3,6.3,-5.2,-0.2,0.3
Cc1ccc(/C=C/C(=O)OCc2nc(N)nc(Nc3ccccc3C)n2)o1,-1.5,14.7,-17.4,-4.8,-0.8,-10.1
O=C(NCCOc1ccccc1)c1ccc2c(c1)S(=O)(=O)c1cc(Cl)ccc1C2=O,/,-3.2,/,0.1,/,/
Oc1[nH]c2c(Cl)cc(Cl)cc2c1N=NC(=S)NCC1CCCO1 (stereo not drawn),44.2,/,-23.5,52.1,0.3,97.0*
Cc1cc(C)nc(SCc2ccc(C(=O)N/N=C3\CCCC(=O)C3)cc2)n1,-0.1,0.3,31.2,-4.9,-0.4,11.1
Cc1cccc(NC(=O)NC2CCCCCCC2)c1,/,1.2,/,-0.5,/,124.0*
O=C(COc1ccccc1)NC(=S)Nc1ccc2c(c1)Cc1ccccc1-2,61.0*,/,6.0,-1.7,-0.3,-0.4
Cc1[nH]nc(-c2ccc(O)c(C)c2O)c1-c1cnn(-c2ccccc2)c1,21.6,10.5,-3.7,-3.5,0.1,106.0*
CNC[C@H]1Oc2c(NC(=O)C3CC3)cccc2C(=O)N([C@H](C)CO)C[C@@H]1C,/,/,/,5.5,/,/
CCOC(=O)c1cnc(SC)nc1Oc1cccc(NS(=O)(=O)c2ccccc2)c1,56.3*,15.2,10.5,16.6,-1.1,-2.3
CCOc1ccc(N(CC(=O)Nc2nccs2)S(=O)(=O)c2c(C)[nH]c(=O)[nH]c2=O)cc1,0.2,-1.3,7.9,6.0,-2.8,24.2
Cc1ccc(NC(=O)c2cc(S(=O)(=O)NCCC3=CCCCC3)ccc2F)cc1F,11.6,12.6,7.0,106.9*,-0.1,-3.9
CCc1ccc(C(C)(O)C(CN2CCOCC2)c2ccccc2)cc1 (stereo not drawn),-1.2,-2.2,-9.3,-6.3,-0.2,-10.0
COc1ccc(/C=N/N2CCOCC2)cc1Cn1cc([N+](=O)[O-])cn1,-5.7,-3.7,17.8,-8.5,-0.2,22.4
Cc1ccccc1/C=C1\SC(=S)N(/N=C/c2cc([N+](=O)[O-])ccc2O)C1=O,4.7,5.5,-37.3,6.9,0.0,84.8*
Cc1ccc(NC(=O)CCC(=O)N/N=C/c2ccccc2O)cc1,1.0,7.1,-5.0,68.4,1.0,1.5
O=C(Cn1c(Cc2ccccc2)nc2ccccc21)NCc1ccc2c(c1)OCO2,4.6,-10.3,0.8,-0.9,137.1*,-10.7
O=C1c2ccccc2C(=O)c2c1cccc2-n1nnc2ccccc21,0.5,-8.8,3.9,-8.1,-0.2,1.0
O=C(/C=C/c1c[nH]c2ccccc12)c1cccc2ccccc12,-13.3,87.4*,-7.5,-1.8,1.5,2.5
N#Cc1nc(-c2ccc(OCc3ccccc3)cc2)oc1NCCCn1ccnc1,38.1,88.2*,19.2,18.3,-0.1,?
CCn1c(CN2CCCCCC2=O)nnc1SCc1cnc(-c2ccccc2)s1,15.6,39.0,0.0,4.1,0.7,78.3*

# Screening data (PubChem BioAssay)
